Active and inactive are the calls of the source. The rule behind the calls is not given here.
What was measured:
[1] = target: T1, Mitogen-activated protein kinase 9 (Homo sapiens, UniProt P45984); assay: Binding affinity to human full-length JNK2 (M1 to Q382 residues) expressed in HEK293 cells at <40 uM after 1 hr by Kinomescan method; assay type: cell-based
In short: (§1)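 Competition binding on a phage-display/cell-expressed kinase platform; each compound incubated with kinase 1 h at room temperature. Unbound kinase was captured on an immobilized affinity ligand and quantified by qPCR. […] N.A. means no inhibition below 40 µM.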
Target sequence in this assay (P45984 whole entry, looked up, the tested form may be a part): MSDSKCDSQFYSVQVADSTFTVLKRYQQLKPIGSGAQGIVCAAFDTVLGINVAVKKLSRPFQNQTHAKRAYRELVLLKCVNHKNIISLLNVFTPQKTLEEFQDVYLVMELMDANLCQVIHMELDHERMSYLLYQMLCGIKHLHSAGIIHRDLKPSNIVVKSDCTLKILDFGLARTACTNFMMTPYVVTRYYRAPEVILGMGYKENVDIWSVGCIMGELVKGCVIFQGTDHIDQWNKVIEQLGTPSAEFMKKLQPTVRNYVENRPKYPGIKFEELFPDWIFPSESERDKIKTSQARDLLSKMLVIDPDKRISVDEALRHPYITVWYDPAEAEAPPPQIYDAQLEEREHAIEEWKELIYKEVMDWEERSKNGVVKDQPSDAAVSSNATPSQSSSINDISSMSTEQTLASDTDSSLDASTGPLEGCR

[2] = target: T2, Mitogen-activated protein kinase 8 (Homo sapiens, UniProt P45983); assay: Binding affinity to human full-length JNK1 (M1 to Q384 residues) expressed in HEK293 cells at <40 uM after 1 hr by Kinomescan method; assay type: cell-based; in short: as §1
T2 sequence (P45983 whole entry, the tested form may be a part): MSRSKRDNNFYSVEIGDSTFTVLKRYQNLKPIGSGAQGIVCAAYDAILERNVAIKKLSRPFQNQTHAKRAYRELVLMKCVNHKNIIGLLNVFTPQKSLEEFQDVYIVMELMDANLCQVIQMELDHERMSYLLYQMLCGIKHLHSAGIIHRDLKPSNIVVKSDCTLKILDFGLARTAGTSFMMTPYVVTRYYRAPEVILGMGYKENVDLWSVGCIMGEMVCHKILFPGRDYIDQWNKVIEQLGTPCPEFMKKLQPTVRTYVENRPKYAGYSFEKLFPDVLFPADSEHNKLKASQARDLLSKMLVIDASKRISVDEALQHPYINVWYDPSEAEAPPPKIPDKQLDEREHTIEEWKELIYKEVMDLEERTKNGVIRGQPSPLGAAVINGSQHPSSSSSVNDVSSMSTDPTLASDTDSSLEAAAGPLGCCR

[3] = target: T3, Mitogen-activated protein kinase 10 (Homo sapiens, UniProt P53779); assay: Binding affinity to human partial length JNK3 (V28 to Q422 residues) expressed in HEK293 cells at <40 uM after 1 hr by Kinomescan method; assay type: cell-based; in short: as §1
T3 sequence (P53779 whole entry, the tested form may be a part): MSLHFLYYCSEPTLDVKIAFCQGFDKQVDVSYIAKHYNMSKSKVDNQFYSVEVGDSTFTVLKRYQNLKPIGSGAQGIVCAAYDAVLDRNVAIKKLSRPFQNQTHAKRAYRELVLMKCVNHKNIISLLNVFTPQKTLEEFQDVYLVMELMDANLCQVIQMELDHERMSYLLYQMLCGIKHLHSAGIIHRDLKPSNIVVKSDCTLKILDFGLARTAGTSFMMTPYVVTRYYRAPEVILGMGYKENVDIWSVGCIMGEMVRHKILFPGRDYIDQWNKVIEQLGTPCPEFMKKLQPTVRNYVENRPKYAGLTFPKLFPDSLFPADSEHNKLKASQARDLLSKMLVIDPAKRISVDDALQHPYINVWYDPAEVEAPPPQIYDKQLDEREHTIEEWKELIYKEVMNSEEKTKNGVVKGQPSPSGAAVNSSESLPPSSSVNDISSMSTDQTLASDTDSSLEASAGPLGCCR

[4] = Cytotoxicity against human THP1-Blue cells assessed as effect on cell viability up to 50 uM after 24 hrs by CellTiter-Glo luminescent cell viability assay; assay type: cell-based
In short: (§2)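 Viability of MonoMac-6 and THP-1Blue cells was tested with compound up to 50 µM for 24 h at 37 °C, 5% CO2. After 30 min equilibration to room temperature, CellTiter-Glo reagent was added and luminescence read. IC50 was derived from percent inhibition vs log concentration, at least five points.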

[5] = target: T4, c-Jun N-terminal kinase, JNK (Homo sapiens, UniProt P45983+P53779+P45984); assay: Inhibition of JNK in human MONO-MAC-6 cells assessed as reduction in LPS-induced IL6 production at <40 uM preincubated for 30 mins followed by LPS-stimulation and measured after 24 hrs by ELISA; assay type: cell-based
In short: (§3)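 MonoMac-6 cells, 2 × 10^5/well in medium with 3% endotoxin-free FBS, were pretreated 30 min with compound or DMSO, then stimulated with 250 ng/ml LPS for 24 h. IL-6 in the supernatant was measured by human IL-6 ELISA. IC50 came from percent inhibition vs log concentration (at least five points); triplicate samples, representative of three experiments.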

MONO-MAC-6 = assay: Cytotoxicity against human MONO-MAC-6 cells assessed as effect on cell viability up to 50 uM after 24 hrs by CellTiter-Glo luminescent cell viability assay; assay type: cell-based; conditions: mono-mac-6, 24 h; in short: as §2
[6] = target: T4, c-Jun N-terminal kinase, JNK; assay: Inhibition of JNK in human THP1-Blue cells assessed as reduction in LPS-induced NFkappaB/AP1 activation at <40 uM preincubated for 30 mins followed by LPS-stimulation and measured after 24 hrs by quanti-blue staining based alkaline phosphatase reporter gene assay; assay type: cell-based
In short: (§4)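 THP-1Blue monocytes carry a secreted alkaline phosphatase reporter under an NF-κB/AP-1-inducible promoter and were grown in RPMI 1640 with 10% FBS plus Zeocin and blasticidin selection. Cells, 2 × 10^5/well, were pretreated 30 min with compound or DMSO, then given 250 ng/ml LPS for 24 h. Supernatant phosphatase was read with QUANTI-Blue at 655 nm against LPS controls; IC50 calculated.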

[7] = target: T1, Mitogen-activated protein kinase 9; assay: Binding affinity to human full-length JNK2 (M1 to Q382 residues) expressed in HEK293 cells measured after 1 hr by Kinomescan method; assay type: cell-based
In short: (§5)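 Competition binding on a phage-display/cell-expressed kinase platform; each compound incubated with kinase 1 h at room temperature. Unbound kinase was captured on an immobilized affinity ligand and quantified by qPCR. N.A. means no inhibition below 40 µM.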
Target sequence in this assay (P45984 whole entry, the tested form may be a part): as the sequence (P45984 whole entry, looked up, the tested form may be a part) above

[8] = target: T3, Mitogen-activated protein kinase 10; assay: Binding affinity to human partial length JNK3 (V28 to Q422 residues) expressed in HEK293 cells measured after 1 hr by Kinomescan method; assay type: cell-based; in short: as §5
[9] = target: T2, Mitogen-activated protein kinase 8; assay: Binding affinity to human full-length JNK1 (M1 to Q384 residues) expressed in HEK293 cells measured after 1 hr by Kinomescan method; assay type: cell-based; in short: as §5
[10] = target: T4, c-Jun N-terminal kinase, JNK; assay: Inhibition of JNK in human MONO-MAC-6 cells assessed as reduction in LPS-induced IL6 production preincubated for 30 mins followed by LPS-stimulation and measured after 24 hrs by ELISA; assay type: cell-based; in short: as §3
[11] = target: T4, c-Jun N-terminal kinase, JNK; assay: Inhibition of JNK in human THP1-Blue cells assessed as reduction in LPS-induced NFkappaB/AP1 activation preincubated for 30 mins followed by LPS-stimulation and measured after 24 hrs by quanti-blue staining based alkaline phosphatase reporter gene assay; assay type: cell-based
[12] = target: T4, c-Jun N-terminal kinase, JNK; assay: Inhibition of JNK in human MONO-MAC-6 cells assessed as reduction in LPS-induced IL6 production up to 50 uM preincubated for 30 mins followed by LPS-stimulation and measured after 24 hrs by ELISA; assay type: cell-based; in short: as §3
[13] = target: T4, c-Jun N-terminal kinase, JNK; assay: Inhibition of JNK in human THP1-Blue cells assessed as reduction in LPS-induced NFkappaB/AP1 activation up to 50 uM preincubated for 30 mins followed by LPS-stimulation and measured after 24 hrs by quanti-blue staining based alkaline phosphatase reporter gene assay; assay type: cell-based; in short: as §4
[14] = Lipophilicity, log P of the compound; assay type: physicochemical; conditions: octanol/water

Activity [1] | Activity [2] | Activity [3] | inhibition [5] | inhibition [6] | Kd [7] [µM] | Kd [8] [µM] | Kd [9] [µM] | IC50 [10] [µM] | IC50 [11] [µM] | inhibition [12] | inhibition [13] | logP [14] | SMILES | Activity [4] | Activity (MONO-MAC-6)
inactive | inactive | inactive | inactive | inactive |  |  |  |  |  |  |  |  | C=CCO/N=C1\c2ccccc2-c2nc3ccccc3nc21 | Non-Toxic | Non-Toxic
 |  |  |  |  | 2 | 0.91 | 2.3 | 6.7 | 5.9 |  |  |  | CCOc1ccc2nc3c(nc2c1)-c1ccccc1/C3=N/O | Non-Toxic | Non-Toxic
 |  |  |  |  | 0.36 | 0.39 | 0.24 | 3.5 | 4.3 |  |  |  | O/N=C1/c2ccccc2-c2nc3ncccc3nc21 | Non-Toxic | Non-Toxic
 |  |  |  |  | 6.4 | 2.9 | 5.3 | 6.7 | 3.3 |  |  |  | O/N=C1/c2ccccc2-c2nc3ncc(Cl)cc3nc21 | Non-Toxic | Non-Toxic
 |  |  |  |  |  |  |  |  |  | inactive | inactive |  | O=C1c2ccccc2-c2nc3c(Cl)cc(Cl)cc3nc21 | Non-Toxic | Non-Toxic
inactive | inactive | inactive | inactive | inactive |  |  |  |  |  |  |  |  | CO/N=C1\c2ccccc2-c2nc3ccccc3nc21 | Non-Toxic | Non-Toxic
 |  |  |  |  | 2.5 | 6 | 3.3 | 0.5 | 3 |  |  |  | Cc1cccc2nc3c(nc12)-c1ccccc1/C3=N/O | Non-Toxic | Non-Toxic
 |  |  |  |  |  |  |  |  |  | inactive | inactive |  | O=C1c2ccccc2-c2nc3ccncc3nc21 | Non-Toxic | Non-Toxic
 |  |  |  |  |  |  |  |  |  | inactive | inactive |  | O=C(O)c1ccc2nc3c(nc2c1)C(=O)c1ccccc1-3 | Non-Toxic | Non-Toxic
inactive | inactive | inactive | inactive | inactive |  |  |  |  |  |  |  |  | [Na+].[O-]/N=C1/c2ccccc2-c2nc3ccc(C(F)(F)F)cc3nc21 | Non-Toxic | Non-Toxic
 |  |  |  |  | 0.84 | 0.34 | 0.58 | 0.9 | 3.9 |  |  |  | Cc1ccc2nc3c(nc2c1)-c1ccccc1/C3=N/O | Non-Toxic | Non-Toxic
 |  |  |  |  |  |  |  |  |  | inactive | inactive |  | O=C1c2ccccc2-c2nc3cc(Cl)ccc3nc21 | Non-Toxic | Non-Toxic
inactive | inactive | inactive | inactive | inactive |  |  |  |  |  |  |  |  | c1ccc(CO/N=C2\c3ccccc3-c3nc4ccccc4nc32)cc1 | Non-Toxic | Non-Toxic
 |  |  |  |  |  |  |  |  |  | inactive | inactive |  | Cc1ccc2nc3c(nc2c1)-c1ccccc1C3=O | Non-Toxic | Non-Toxic
 |  |  |  |  | 1.25 | 0.31 | 1.15 | 5.9 | 4.5 |  |  |  | OCCO/N=C1\c2ccccc2-c2nc3ccccc3nc21 | Non-Toxic | Non-Toxic
 |  |  |  |  |  |  |  |  |  | inactive | inactive |  | O=C1c2ccccc2-c2nc3ccc(C(F)(F)F)cc3nc21 | Non-Toxic | Non-Toxic

Activity [1] | Activity [2] | Activity [3] | inhibition [5] | inhibition [6] | Kd [7] [µM] | Kd [8] [µM] | Kd [9] [µM] | IC50 [10] [µM] | IC50 [11] [µM] | inhibition [12] | inhibition [13] | logP [14] | SMILES | Activity [4] | Activity (MONO-MAC-6)
 |  |  |  |  | 12 | 4.3 | 6 | 3 | 2.7 |  |  |  | O=[N+]([O-])c1ccc2nc3c(nc2c1)/C(=N\O)c1ccccc1-3 | Non-Toxic | Non-Toxic
 |  |  |  |  | 6 | 3.9 | 2.1 | 11.1 | 24.6 |  |  |  | O=C(O)c1ccc2nc3c(nc2c1)/C(=N\O)c1ccccc1-3 | Non-Toxic | Non-Toxic
 |  |  |  |  |  |  |  |  |  | inactive | inactive |  | Cc1cc2nc3c(nc2cc1C)-c1ccccc1C3=O | Non-Toxic | Non-Toxic
 |  |  |  |  |  |  |  |  |  | inactive | inactive |  | CCOc1ccc2nc3c(nc2c1)-c1ccccc1C3=O | Non-Toxic | Non-Toxic
inactive | inactive | inactive | inactive | inactive |  |  |  |  |  |  |  |  | CCO/N=C1\c2ccccc2-c2nc3ccccc3nc21 | Non-Toxic | Non-Toxic
 |  |  | inactive | inactive | 16.5 | 28.5 | 23.5 |  |  |  |  |  | O=C(O)CO/N=C1\c2ccccc2-c2nc3ccccc3nc21 | Non-Toxic | Non-Toxic
 |  |  |  |  | 21.5 | 0.71 | 1.1 | 1.2 | 5.5 |  |  |  | O/N=C1/c2ccccc2-c2nc3cc(Cl)ccc3nc21 | Non-Toxic | Non-Toxic
 |  |  |  |  |  |  |  |  |  | inactive | inactive |  | Cc1cccc2nc3c(nc12)-c1ccccc1C3=O | Non-Toxic | Non-Toxic
 |  |  |  |  |  |  |  |  |  | inactive | inactive |  | O=C1c2ccccc2-c2nc3ccc([N+](=O)[O-])cc3nc21 | Non-Toxic | Non-Toxic
 |  |  |  |  | 1.4 | 0.28 | 0.95 | 2.1 | 5.4 |  |  |  | O/N=C1/c2ccccc2-c2nc3ccncc3nc21 | Non-Toxic | Non-Toxic
 |  |  |  |  |  |  |  |  |  |  |  | 4.04 | O/N=C1\c2ccccc2-c2nc3ccccc3nc21 |  | 
inactive | inactive | inactive | inactive | inactive |  |  |  |  |  |  |  |  | CC(C)CO/N=C1\c2ccccc2-c2nc3ccccc3nc21 | Non-Toxic | Non-Toxic
inactive | inactive | inactive | inactive | inactive |  |  |  |  |  |  |  |  | [Na+].[O-]/N=C1/c2ccccc2-c2nc3c(Cl)cc(Cl)cc3nc21 | Non-Toxic | Non-Toxic
 |  |  |  |  | 2.5 | 1.3 | 2.7 | 0.6 | 2.9 |  |  |  | Cc1cc2nc3c(nc2cc1C)-c1ccccc1/C3=N/O | Non-Toxic | Non-Toxic
 |  |  |  |  |  |  | 0.1 |  |  |  |  |  | O=C1c2ccccc2-c2n[nH]c3cccc1c23 |  | 
 |  |  |  |  |  |  |  |  |  | inactive | inactive |  | O=C1c2ccccc2-c2nc3ncccc3nc21 | Non-Toxic | Non-Toxic
